# Reference: ChEMBL document CHEMBL4350992, “Identification of Diketopiperazine-Containing 2-Anilinobenzamides as Potent Sirtuin 2 (SIRT2)-Selective Inhibitors Targeting the "Selectivity Pocket", Substrate-Binding Site, and NAD+-Binding Site” (J Med Chem, 2019)
# The source made the active and inactive calls. The calls are words filed in the database; no cut-off is given here.
# Assays:
# [1] = molecular target: Histone deacetylase (Homo sapiens) (UniProt Q13547+O15379+Q9UBN7+Q92769+Q9UQL6+Q8WUI4+Q9BY41+Q96DB2+P56524+Q9UKV0+Q969S8); test: Inhibition of HDAC in human HeLa cell nuclear extract at 2.5 to 100 uM using fluor de lys as substrate by fluorescence assay; assay type: cell-free
# [2] = test system: N2a; test: Induction of neurite outgrowth in mouse Neuro2a cells assessed as differentiated cells at 2 uM measured after 48 hrs by microscopic analysis (reference value: 4.18 +/- 1.67%); assay type: functional
# Procedure, shortened: (§1)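 N2a cells were plated at 1×10⁴ cells/mL in DMEM with 10% FBS, then switched to DMEM with 2% FBS for differentiation. Compound was added for 24 or 48 h and morphology scored by microscopy. A cell counted as differentiated if it had ≥1 neurite longer than twice the soma diameter; ≥100 cells were counted per condition. Triplicate experiments, mean ± SD, one-way ANOVA with Dunnett's test.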
# [3] = test system: MCF7; test: Growth inhibition of human MCF7 cells at 30 uM measured after 72 hrs by AlamarBlue assay relative to control; assay type: functional; details: MCF7, 72 h, read-out: GI
# Procedure, shortened: (§2)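 MCF-7 cells in DMEM with 10% FBS were seeded at 1×10³ cells/well. After 24 h at 37°C, 5% CO₂, compound in medium was added at varying concentrations for 72 h. AlamarBlue was then added for 3 h and fluorescence read (ex 540/em 590 nm). Percent growth was calculated from the readings, and GI50 from the dose response. Three independent determinations.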
# [4] = molecular target: T1, NAD-dependent protein deacetylase sirtuin-2 (Homo sapiens) (UniProt Q8IXJ6); test: Binding affinity to recombinant human full-length N-terminal His-tagged SIRT2 expressed in baculovirus infected Sf9 insect cells assessed as ADP ribose-compound complex formation measured after 5 mins in presence of NAD+ by MALDI-TOF analysis
# T1 sequence (whole entry): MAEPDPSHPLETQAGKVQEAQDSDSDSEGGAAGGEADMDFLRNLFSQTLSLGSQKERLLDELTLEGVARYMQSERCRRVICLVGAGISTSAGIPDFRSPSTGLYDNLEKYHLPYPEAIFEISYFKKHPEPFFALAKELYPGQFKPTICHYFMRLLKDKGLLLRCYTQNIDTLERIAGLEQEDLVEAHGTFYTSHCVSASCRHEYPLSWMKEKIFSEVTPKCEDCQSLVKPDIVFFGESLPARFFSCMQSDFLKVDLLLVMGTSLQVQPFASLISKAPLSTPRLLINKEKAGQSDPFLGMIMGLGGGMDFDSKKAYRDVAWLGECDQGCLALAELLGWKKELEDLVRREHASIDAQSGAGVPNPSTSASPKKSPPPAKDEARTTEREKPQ
# Procedure, shortened: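 Recombinant SIRT2 at 1.9 µM, 500 µM NAD⁺ and 1 mM compound were reacted for 5 min at 37°C in 40 mM sodium phosphate pH 7.0 with 240 mM NaCl, 120 mM imidazole, 0.2 mM DTT, 20% glycerol and 2% DMSO. Controls lacked compound, NAD⁺ or enzyme. Mixtures were diluted, desalted on C18 tips and analysed by MALDI-TOF in reflectron negative-ion mode with α-cyano-4-hydroxycinnamic acid matrix.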
# [5] = molecular target: T1, NAD-dependent protein deacetylase sirtuin-2 (Homo sapiens); test: Inhibition of human N-terminal His-tagged SIRT2 expressed in Escherichia coli at 1 uM using p53 (Gln-Pro-Lys-Lys(Ac)) (317 to 320 residues) as substrate incubated for 3 hrs measured up to 30 mins by fluorescence assay relative to control
# [6] = molecular target: T2, NAD-dependent protein deacetylase sirtuin-1 (Homo sapiens) (UniProt Q96EB6); test: Inhibition of human N-terminal His-tagged SIRT1 expressed in Escherichia coli at 50 uM using p53 (Arg-His-Lys-Lys(Ac)) (379 to 382 residues) as substrate incubated for 3 hrs measured up to 30 mins by fluorescence assay relative to control
# T2 sequence (whole entry): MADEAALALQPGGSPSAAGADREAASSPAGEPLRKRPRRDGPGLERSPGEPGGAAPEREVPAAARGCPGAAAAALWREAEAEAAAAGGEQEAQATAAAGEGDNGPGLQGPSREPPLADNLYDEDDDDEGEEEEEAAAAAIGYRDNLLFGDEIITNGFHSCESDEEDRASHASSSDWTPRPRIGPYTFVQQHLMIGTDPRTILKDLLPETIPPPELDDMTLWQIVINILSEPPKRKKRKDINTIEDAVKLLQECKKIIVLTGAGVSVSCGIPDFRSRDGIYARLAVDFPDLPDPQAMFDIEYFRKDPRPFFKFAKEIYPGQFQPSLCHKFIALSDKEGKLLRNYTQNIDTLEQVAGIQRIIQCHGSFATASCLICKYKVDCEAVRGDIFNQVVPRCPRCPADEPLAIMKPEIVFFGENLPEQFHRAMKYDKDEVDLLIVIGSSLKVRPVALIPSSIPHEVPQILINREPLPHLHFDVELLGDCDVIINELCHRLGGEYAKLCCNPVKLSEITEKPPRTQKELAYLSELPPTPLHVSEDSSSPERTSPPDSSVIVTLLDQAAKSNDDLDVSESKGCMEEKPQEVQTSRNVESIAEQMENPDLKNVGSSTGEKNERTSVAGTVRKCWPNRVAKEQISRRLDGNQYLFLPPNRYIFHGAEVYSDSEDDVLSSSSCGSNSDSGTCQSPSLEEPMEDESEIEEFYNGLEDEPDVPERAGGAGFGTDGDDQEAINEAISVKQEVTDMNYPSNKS
# [7] = test system: N2a; test: Induction of neurite outgrowth in mouse Neuro2a cells assessed as differentiated cells at 2 uM measured after 24 hrs by microscopic analysis (reference value: 2.53 +/- 0.76%); assay type: functional; procedure, shortened: as §1
# [8] = molecular target: NAD-dependent protein deacylase sirtuin-5, mitochondrial (Homo sapiens) (UniProt Q9NXA8); test: Inhibition of human N-terminal His-tagged SIRT5 (37 to 310 residues) expressed in Escherichia coli at 100 uM using flour de lys succinyl as substrate incubated for 3 hrs measured up to 30 mins by fluorescence assay relative to control
# Sequence of NAD-dependent protein deacylase sirtuin-5, mitochondrial (Homo sapiens) (Q9NXA8 37-310 limits assumed): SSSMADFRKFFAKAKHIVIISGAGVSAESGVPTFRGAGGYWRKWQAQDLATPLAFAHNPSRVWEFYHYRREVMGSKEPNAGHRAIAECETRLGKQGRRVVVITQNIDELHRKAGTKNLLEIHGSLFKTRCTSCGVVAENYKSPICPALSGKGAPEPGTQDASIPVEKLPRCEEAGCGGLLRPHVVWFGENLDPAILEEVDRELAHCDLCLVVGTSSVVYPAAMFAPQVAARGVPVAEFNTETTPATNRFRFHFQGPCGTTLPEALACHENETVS
# [9] = molecular target: Lysine-specific demethylase 5A (Homo sapiens) (UniProt P29375); test: Inhibition of human C-terminal FLAG-tagged KDM5A (1 to 1090 residues) expressed in baculovirus infected Sf9 insect cells at 2.5 to 100 uM using H3(1-21)K4(Me3)-GGK(Biotin)/2-OG as substrate measured after 1 hr by Alphalisa assay
# Sequence of Lysine-specific demethylase 5A (Homo sapiens) (P29375 whole entry, the tested form may be a part): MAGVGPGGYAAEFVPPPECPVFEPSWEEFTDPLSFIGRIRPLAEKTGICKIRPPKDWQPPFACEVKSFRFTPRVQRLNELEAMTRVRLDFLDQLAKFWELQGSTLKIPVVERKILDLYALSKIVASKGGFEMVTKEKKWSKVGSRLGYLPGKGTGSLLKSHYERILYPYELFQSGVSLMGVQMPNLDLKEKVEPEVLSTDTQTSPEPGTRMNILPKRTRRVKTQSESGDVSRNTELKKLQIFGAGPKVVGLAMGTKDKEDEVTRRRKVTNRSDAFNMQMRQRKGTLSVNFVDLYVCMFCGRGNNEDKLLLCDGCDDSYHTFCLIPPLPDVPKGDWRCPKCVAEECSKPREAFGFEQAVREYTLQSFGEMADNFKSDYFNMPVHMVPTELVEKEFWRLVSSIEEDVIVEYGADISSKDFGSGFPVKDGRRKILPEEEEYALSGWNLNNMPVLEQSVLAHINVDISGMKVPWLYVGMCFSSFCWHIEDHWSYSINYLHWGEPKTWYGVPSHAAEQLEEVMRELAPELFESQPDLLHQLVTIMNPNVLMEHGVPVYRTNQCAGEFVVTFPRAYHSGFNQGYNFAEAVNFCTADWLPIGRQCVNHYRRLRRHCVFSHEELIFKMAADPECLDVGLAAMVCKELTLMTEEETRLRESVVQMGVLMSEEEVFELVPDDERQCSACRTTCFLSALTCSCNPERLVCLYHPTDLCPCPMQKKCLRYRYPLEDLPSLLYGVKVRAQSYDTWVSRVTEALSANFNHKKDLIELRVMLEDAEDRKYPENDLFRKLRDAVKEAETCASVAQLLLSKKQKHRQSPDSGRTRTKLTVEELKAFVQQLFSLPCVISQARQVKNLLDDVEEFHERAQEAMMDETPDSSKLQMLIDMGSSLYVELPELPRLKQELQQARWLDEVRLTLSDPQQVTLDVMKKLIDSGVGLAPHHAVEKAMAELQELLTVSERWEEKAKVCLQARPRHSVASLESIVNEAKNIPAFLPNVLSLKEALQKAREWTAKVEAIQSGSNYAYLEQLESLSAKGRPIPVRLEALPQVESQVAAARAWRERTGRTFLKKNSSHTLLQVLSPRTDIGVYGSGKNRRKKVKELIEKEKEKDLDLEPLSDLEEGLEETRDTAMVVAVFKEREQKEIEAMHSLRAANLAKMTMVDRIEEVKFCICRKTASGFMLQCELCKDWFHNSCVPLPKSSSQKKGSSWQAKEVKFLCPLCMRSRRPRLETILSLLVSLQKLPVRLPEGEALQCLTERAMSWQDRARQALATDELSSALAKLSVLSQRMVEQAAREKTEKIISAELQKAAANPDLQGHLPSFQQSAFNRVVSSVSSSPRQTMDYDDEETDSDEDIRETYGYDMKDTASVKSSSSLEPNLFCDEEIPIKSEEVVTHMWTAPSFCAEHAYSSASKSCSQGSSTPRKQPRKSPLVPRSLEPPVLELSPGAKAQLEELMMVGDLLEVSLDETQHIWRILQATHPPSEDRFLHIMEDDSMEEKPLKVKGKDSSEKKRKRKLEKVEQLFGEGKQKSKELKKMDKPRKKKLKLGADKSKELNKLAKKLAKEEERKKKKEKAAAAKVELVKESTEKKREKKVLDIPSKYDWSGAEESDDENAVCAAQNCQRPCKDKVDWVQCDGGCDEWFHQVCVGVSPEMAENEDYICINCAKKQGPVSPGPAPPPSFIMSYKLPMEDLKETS
# [10] = test system: MCF7; test: Growth inhibition of human MCF7 cells measured after 72 hrs by AlamarBlue assay; assay type: functional; procedure, shortened: as §2
# [11] = molecular target: T3, NAD-dependent protein deacetylase sirtuin-2 (Homo sapiens, UniProt Q8IXJ6); test: Inhibition of human N-terminal His-tagged SIRT2 expressed in Escherichia coli using p53 (Gln-Pro-Lys-Lys(Ac)) (317 to 320 residues) as substrate incubated for 3 hrs measured up to 30 mins in presence of NAD+ by fluorescence-based Michaelis-Menten plot analysis; details: in the assay text read “incubated for 45 mins” for “incubated for 3 hrs”
# T3 sequence (Q8IXJ6 whole entry): T1 sequence (whole entry)
# Procedure, shortened: (§3)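 The Fluor de Lys SIRT2 assay was run with reaction time shortened to 45 min. The acetylated substrate concentration was varied at saturating NAD⁺. Inhibitor was tested at 0, 0.1, 0.4, 0.6 and 1 µM, or at 0, 0.02, 0.06, 0.1 and 0.4 µM. Ki was derived from Michaelis–Menten and Lineweaver–Burk plots.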
# [12] = molecular target: T1, NAD-dependent protein deacetylase sirtuin-2 (Homo sapiens); test: Competitive inhibition of human N-terminal His-tagged SIRT2 expressed in Escherichia coli up to uM using varying levels of p53 (Gln-Pro-Lys-Lys(Ac)) (317 to 320 residues) as substrate incubated for 3 hrs measured up to 30 mins in presence of NAD+ by Lineweaver-burk plot analysis; details: in the assay text read “incubated for 45 mins” for “incubated for 3 hrs”; procedure, shortened: as §3
# [13] = molecular target: T4, NAD-dependent protein deacetylase sirtuin-1 (Homo sapiens, UniProt Q96EB6); test: Inhibition of human N-terminal His-tagged SIRT1 expressed in Escherichia coli using p53 (Arg-His-Lys-Lys(Ac)) (379 to 382 residues) as substrate incubated for 3 hrs measured up to 30 mins by fluorescence assay
# T4 sequence (Q96EB6 whole entry): T2 sequence (whole entry)
# [14] = molecular target: T3, NAD-dependent protein deacetylase sirtuin-2; test: Inhibition of human N-terminal His-tagged SIRT2 expressed in Escherichia coli using p53 (Gln-Pro-Lys-Lys(Ac)) (317 to 320 residues) as substrate incubated for 3 hrs measured up to 30 mins by fluorescence assay
# [15] = molecular target: T1, NAD-dependent protein deacetylase sirtuin-2 (Homo sapiens); test: Inhibition of human N-terminal His-tagged SIRT2 expressed in Escherichia coli at 10 uM using p53 (Gln-Pro-Lys-Lys(Ac)) (317 to 320 residues) as substrate incubated for 3 hrs measured up to 30 mins by fluorescence assay relative to control
# [16] = molecular target: T5, NAD-dependent protein deacetylase sirtuin-3, mitochondrial (Homo sapiens) (UniProt Q9NTG7); test: Inhibition of human N-terminal His-tagged SIRT3 (102 to 399 residues) expressed in Escherichia coli at 50 uM using p53 (Gln-Pro-Lys-Lys(Ac)) (317 to 320 residues) as substrate incubated for 3 hrs measured up to 30 mins by fluorescence assay relative to control
# T5 sequence (whole entry): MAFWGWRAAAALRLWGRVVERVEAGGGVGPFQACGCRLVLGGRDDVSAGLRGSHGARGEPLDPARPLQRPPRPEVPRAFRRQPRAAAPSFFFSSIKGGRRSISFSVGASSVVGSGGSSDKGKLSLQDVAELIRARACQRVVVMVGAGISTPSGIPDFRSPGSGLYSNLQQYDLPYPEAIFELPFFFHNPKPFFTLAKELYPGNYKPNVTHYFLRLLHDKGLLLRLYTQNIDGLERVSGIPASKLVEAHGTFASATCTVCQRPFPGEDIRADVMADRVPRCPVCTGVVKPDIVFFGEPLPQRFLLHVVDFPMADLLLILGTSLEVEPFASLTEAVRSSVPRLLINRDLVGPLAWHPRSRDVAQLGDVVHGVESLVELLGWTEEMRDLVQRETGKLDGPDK
# [17] = molecular target: T2, NAD-dependent protein deacetylase sirtuin-1 (Homo sapiens); test: Inhibition of human N-terminal His-tagged SIRT1 expressed in Escherichia coli at 100 uM using p53 (Arg-His-Lys-Lys(Ac)) (379 to 382 residues) as substrate incubated for 3 hrs measured up to 30 mins by fluorescence assay relative to control
# [18] = molecular target: T5, NAD-dependent protein deacetylase sirtuin-3, mitochondrial (Homo sapiens); test: Inhibition of human N-terminal His-tagged SIRT3 (102 to 399 residues) expressed in Escherichia coli at 100 uM using p53 (Gln-Pro-Lys-Lys(Ac)) (317 to 320 residues) as substrate incubated for 3 hrs measured up to 30 mins by fluorescence assay relative to control
# [19] = Solubility of the compound in buffer/DMSO at 100 uM; assay type: physicochemical
# [20] = test system: N2a; test: Induction of neurite outgrowth in mouse Neuro2a cells at 0.2 to 2 uM measured after 24 to 48 hrs by microscopic analysis; assay type: functional, cell-based; procedure, shortened: as §1
Compound,inhibition of growth at 30 µM [3] [%],inhibition [5] [%],inhibition [6] [%],inhibition [8] [%],Ki [11] [nM],inhibition [12],IC50 [14] [nM],inhibition [15] [%],inhibition [17] [%],inhibition [18] [%],also measured
O=C1CNC(=O)[C@H](CCCCNC(=S)CNC(=O)c2ccccc2Nc2cccc(OCCc3ccccc3)c2)N1,96,73,41,0,68,Active,310,,,,"inhibition [1]: inactive; Activity [2]: 12.27%; Activity [4]: Active; Activity [7]: 4.54%; inhibition [9]: inactive; growth inhibition (GI) [10]: Dose-dependent effect; GI50 ([10]; MCF7, 72 h): 11500 nM; IC50 [13]: 77400 nM"
Cc1cc(C)nc(SCC(=O)Nc2cccc(Nc3ccccc3C(N)=O)c2)n1,,47,16,16,,,1180,93,28,80,inhibition [16]: 63%
C[C@H](NC(=O)[C@H](CCCCNC(=O)CNC(=O)c1ccccc1Nc1cccc(OCCc2ccccc2)c1)NC(=O)OCc1ccccc1)C(N)=O,,,,6,,,,,51,61,solubility [19]: Insoluble
O=C(CNC(=O)c1ccccc1Nc1cccc(OCCc2ccccc2)c1)NCCCC[C@@H]1NC(=O)CNC1=O,40,59,9,2,470,Active,600,92,13,17,Activity [20]: inactive
